A short description of data set [1]: folding enthalpy; higher = less favourable; fluorescence melt of hairpins on a sequencing array, two-state fit. The conditions noted are these: sodium 0.088 M. The method in brief: (§1)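 Folding enthalpy and melting temperature were estimated with bootstrapped two-state fits and combined across four replicates by inverse-variance weighting, with fitted temperatures raised by 9.35 °C to match UV melts. The data were Cy3 fluorescence of library hairpins, with annealed Cy3 and quencher oligos, on a sequenced MiSeq flow cell in 50 mM Na-HEPES pH 8.0, 25 mM NaCl, imaged in 2.5 °C steps up to 60 °C and normalised to pre-quench Cy3 and control constructs.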

Data set [2] is described as follows: melting temperature; fluorescence melt of hairpins on a sequencing array, two-state fit, raised by 9.35 °C to match UV melts. Conditions: sodium 0.088 M. The method in brief: as §1

This passage reports folding enthalpy and Tm results from the array DNA melting data of Ke et al. (doi:10.1101/2024.01.08.574731).

Take GGCTTCGGAAACGAGGCC (((.(((....))).))): in data set [1], the folding enthalpy was -46.7 kcal/mol. Also, the Tm in data set [2] was 58.8 °C.
Taken in the same sequence, the figures for GGATCGGGAAACTGATCC (((((.(....).))))) were -39.1 kcal/mol and 52.4 °C.
For GATCTACCGGTAGATC ((((((....)))))), the folding enthalpy in data set [1] is -43.4 kcal/mol. In data set [2], the Tm is 53.2 °C.
As for GATCGTAGATACGATC ((((((....)))))), the folding enthalpy in data set [1] is -32.3 kcal/mol. For the same sequence, the Tm in data set [2] came to 55.1 °C.
In the same order, the values of GTGACAGGAAACCGTCAC (((((.(....).))))) are -34.6 kcal/mol and 50.4 °C.
In the same order, the values of GATCTCCGAGGAGATC ((((((....)))))) are -37.8 kcal/mol and 60.4 °C.
In the same order, the values of GTGCGGGGAAACCTGCAC ((((.((....)).)))) are -29.3 kcal/mol and 58.7 °C.
For GATTAGCGAAAGCTGATC (((.(((....))).))), in data set [1], the folding enthalpy was -31 kcal/mol. Besides, in data set [2], the Tm was found to be 51.1 °C.
On to GCCATGCGAAAGCCCGGC (((..((....))..))), for which the folding enthalpy in data set [1] is -22.9 kcal/mol. Also, in data set [2], the Tm was 43.1 °C.
In the same order, the values of GATCAGGTCCCTGATC ((((((....)))))) are -39 kcal/mol and 54.6 °C.
In the same order, the values of GGATTTGCGAAAGCATCC (((..(((....)))))) are -16.4 kcal/mol and 38.9 °C.
Take GATAGCGGAAACGCCATC (((.(((....))).))): the folding enthalpy in data set [1] is -15.5 kcal/mol. Besides, the Tm in data set [2] was 35.1 °C.
Turning to GATCTGCTACAGATC ((((((...)))))), the folding enthalpy in data set [1] was -29.6 kcal/mol. For the same sequence, the Tm in data set [2] came out at 49.6 °C.
In the same order, the values of CGGGACCGGAAACGGCCG (((..(((....)))))) are -16.1 kcal/mol and 48.5 °C.
In the same order, the values of GCAGGGCGAAAGCAATGC (((..((....))..))) are -24.1 kcal/mol and 59.9 °C.
In the same order, the values of GGCAACGAAAGTTTGCC ((((((....))).))) are -45.8 kcal/mol and 56.4 °C.
In the case of GAAAATGGAAACGTTTTC (((((.(....).))))), in data set [1], the folding enthalpy was -32.3 kcal/mol. In data set [2], the Tm stood at 37.8 °C.
In the same order, the values of GATCGGAACCCGATC ((((((...)))))) are -44 kcal/mol and 54 °C.
Taken in the same sequence, the figures for GAGCGCGAAAGCGACCTC ((((((....)))..))) were -11.8 kcal/mol and 46.6 °C.
Consider GTTCTGGGAAACTAGAAC (((((.(....).))))), for which the folding enthalpy in data set [1] was -29.6 kcal/mol. Besides, in data set [2], the Tm came out at 42.9 °C.
In the same order, the values of GACAAGGAAACTTGTC ((((((....)))))) are -43.8 kcal/mol and 51.8 °C.
In the same order, the values of GGCATTTCGAAAGAAGCC (((..(((....)))))) are -20.2 kcal/mol and 34.4 °C.
Taken in the same sequence, the figures for GGTAGACGAAAGTCCACC (((.(((....))).))) were -23.8 kcal/mol and 46.3 °C.
For GCTGGAGGAAACTCCAAC (.(((((....))))).), the folding enthalpy in data set [1] is -15.6 kcal/mol. In addition, the Tm in data set [2] worked out at 38 °C.
Consider GTGCTCGAAAGAGGTCAC ((((((....)))..))), for which, in data set [1], the folding enthalpy was -15.8 kcal/mol. In addition, in data set [2], the Tm was 35.5 °C.
Taken in the same sequence, the figures for GCGATACGAAAGTACGC (((.(((....)))))) were -29.6 kcal/mol and 55.4 °C.
Taken in the same sequence, the figures for GTACCCCGAAAGGGTAC (((.(((....)))))) were -28.3 kcal/mol and 58.3 °C.
Taken in the same sequence, the figures for GGTATCGAAAGATCACC ((((((....))).))) were -21.9 kcal/mol and 35 °C.
In the case of GAGCGGGCGAAAGCCCTC (((..(((....)))))), the folding enthalpy in data set [1] was -6.71 kcal/mol. For the same sequence, the Tm in data set [2] came out at 25.9 °C.
Regarding GCTATGCGAAAGCCTCGC ((.(.((....)).).)), the folding enthalpy in data set [1] is -11.5 kcal/mol. Besides, the Tm in data set [2] came to 32.2 °C.
Taken in the same sequence, the figures for GCCGTGCGAAAGCGGGGC (((..((....))..))) were -34.8 kcal/mol and 67.3 °C.
In the same order, the values of GATCGTCCTTACGATC ((((((....)))))) are -40.7 kcal/mol and 53.8 °C.
In the same order, the values of GACTTAGGAAACCAAGTC (((((.(....).))))) are -30.6 kcal/mol and 36 °C.
As for GATCACCGAGGTGATC ((((((....)))))), the folding enthalpy in data set [1] was -46.8 kcal/mol. In data set [2], the Tm turned out to be 63.5 °C.
Taken in the same sequence, the figures for CGGCACGGAAACGTCCG (((.(((....)))))) were -21.8 kcal/mol and 47.9 °C.
Take GTGGTCGAAAGACTCCAC ((((((....)))..))): the folding enthalpy in data set [1] is -13.7 kcal/mol. For the same sequence, the Tm in data set [2] turned out to be 38.9 °C.
Taken in the same sequence, the figures for GCACGCACGAAAGTGTGC (((..(((....)))))) were -23.2 kcal/mol and 52.6 °C.
